Assay results published in ChEMBL document CHEMBL1134337, “Behavioral approach to nondyskinetic dopamine antagonists: identification of seroquel” (J Med Chem, 2001).

How the values were obtained:
[1] = Number of animals showing dyskinesias was determined in haloperidol sensitized 5 cebus monkeys after (po) administration of 10 mg/kg; assay type: functional
Procedure, shortened: (§1)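 Adult female and male Cebus monkeys sensitized with oral haloperidol 1 mg/kg once per week until dyskinetic reactions occurred. Test drug given orally (2 mL/kg) in 0.5% w/w hydroxypropylmethylcellulose with 0.1% w/w Tween 80 in distilled water, at least 2 weeks between treatments. Two observers watched continuously for 6-7 h, recording reaction type and severity every 30 min. Score is monkeys with dyskinesias/monkeys tested.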

Mus musculus [2] = assay: Antagonism of apomorphine induced swimming was determined in female swiss -Wbster mice after (ip) administration of 10 mg/kg; assay type: functional
Mus musculus [3] = assay: Antagonism of apomorphine induced swimming was determined in female swiss -Wbster mice after (ip) administration of 40 mg/kg; assay type: functional
Mus musculus [4] = assay: Antagonism of apomorphine induced climbing was determined in female swiss -Wbster mice after (ip) administration of 40 mg/kg; assay type: functional
Procedure, shortened: (§2)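 Female Swiss-Webster mice (about 20 g) were fasted about 24 h, then given test compound or vehicle ip or po (N = 20 per group). Vehicle was 0.5% w/w hydroxypropylmethylcellulose with 0.1% w/w Tween 80 in water. After 30 min, mice received apomorphine HCl 1.25 mg/kg sc. At 13 min, each mouse was watched for 1 min; score was mean of highest and lowest rung of 27. Groups were compared with vehicle by Student's t-test.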

Mus musculus [5] = assay: Antagonism of apomorphine induced climbing was determined in female swiss -Wbster mice after (ip) administration of 10 mg/kg; assay type: functional; procedure, shortened: as §2
[6] = Number of animals showing dyskinesias was determined in haloperidol sensitized 12 cebus monkeys after (po) administration of 20 mg/kg; assay type: functional
Procedure, shortened: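 Adult male and female Cebus monkeys were sensitized with haloperidol 1 mg/kg po weekly until dyskinesias appeared. Test drug was given po (2 mL/kg) in HPMC/Tween 80 vehicle, with at least 2 weeks between treatments. Two observers watched continuously for 6-7 h, recording reaction type and severity every 30 min. Result is number of monkeys showing dyskinesias over number tested.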

[7] = Number of animals showing dyskinesias was determined in haloperidol sensitized 2 cebus monkeys after (po) administration of 40 mg/kg; assay type: functional; procedure, shortened: as §1
Mus musculus [8] = assay: Antagonism of apomorphine induced swimming was determined in female swiss -Wbster mice after (po) administration of 80 mg/kg; assay type: functional
Mus musculus [9] = assay: Antagonism of apomorphine induced climbing was determined in female swiss -Wbster mice after (po) administration of 80 mg/kg; assay type: functional; procedure, shortened: as §2
Mus musculus [10] = assay: Antagonism of apomorphine induced swimming was determined in female swiss -Wbster mice after (ip) administration of 80 mg/kg; assay type: functional
Mus musculus [11] = assay: Antagonism of apomorphine induced swimming was determined in female swiss -Wbster mice after (ip) administration of 20 mg/kg; assay type: functional
Mus musculus [12] = assay: Antagonism of apomorphine induced climbing was determined in female swiss -Wbster mice after (ip) administration of 80 mg/kg; assay type: functional; procedure, shortened: as §2
D(2) dopamine receptor = D(2) dopamine receptor (Rattus norvegicus, UniProt P61169); assay: Inhibition of spiropiperidone binding at dopamine receptor D2 of rat.
D(2) dopamine receptor, sequence (P61169 whole entry): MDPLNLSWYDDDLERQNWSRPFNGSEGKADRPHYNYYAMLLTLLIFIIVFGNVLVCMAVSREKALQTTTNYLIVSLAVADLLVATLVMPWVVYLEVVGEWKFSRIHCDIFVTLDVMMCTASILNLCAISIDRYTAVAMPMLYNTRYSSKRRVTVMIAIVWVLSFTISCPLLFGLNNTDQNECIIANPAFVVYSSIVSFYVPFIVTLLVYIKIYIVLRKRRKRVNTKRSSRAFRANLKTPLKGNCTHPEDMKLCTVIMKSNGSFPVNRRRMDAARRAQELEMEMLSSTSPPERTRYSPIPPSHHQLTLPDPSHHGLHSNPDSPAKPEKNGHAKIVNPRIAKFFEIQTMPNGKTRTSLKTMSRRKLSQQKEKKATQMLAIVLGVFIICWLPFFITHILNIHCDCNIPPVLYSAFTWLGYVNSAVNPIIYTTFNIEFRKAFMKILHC

Mus musculus [13] = assay: Antagonism of apomorphine induced climbing was determined in female swiss -Wbster mice after (ip) administration of 20 mg/kg; assay type: functional; procedure, shortened: as §2
Mus musculus [14] = assay: Antagonism of apomorphine induced climbing was determined in female swiss -Webster mice after (po) administration of 2.5 mg/kg; assay type: functional; procedure, shortened: as §2
Mus musculus [15] = assay: Antagonism of apomorphine induced climbing was determined in female swiss -Webster mice after (p.o.) +SKF525A administration of 40 mg/kg; assay type: functional; conditions: route oral; procedure, shortened: as §2
Mus musculus [16] = assay: Antagonism of apomorphine induced climbing was determined in female swiss -Webster mice after (p.o.) +SKF525A administration of 5 mg/kg; assay type: functional; conditions: route oral; procedure, shortened: as §2
[17] = biological target: D(2) dopamine receptor (Rattus norvegicus) (UniProt P61169); assay: Binding affinity at dopamine receptor D2 from rat by spiropiperidone displacement.
D(2) dopamine receptor (Rattus norvegicus), sequence (P61169 whole entry): as above
Procedure, shortened: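 D2 receptor binding was read as % displacement of spiropiperidone, with test compound at 1000 nM unless stated otherwise. IC50 values used at least five concentrations per compound in triplicate. Each value is the mean of two replicate experiments differing by 5% or less.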

Mus musculus [18] = assay: Antagonism of apomorphine induced climbing was determined in female swiss -Webster mice after (ip) administration of 2.5 mg/kg; assay type: functional; procedure, shortened: as §2
Mus musculus [19] = assay: Antagonism of apomorphine induced climbing was determined in female swiss -Webster mice after (ip) administration of 5 mg/kg; assay type: functional; procedure, shortened: as §2
Mus musculus [20] = assay: Antagonism of apomorphine induced climbing was determined in female swiss -Webster mice after (po) administration of 10 mg/kg; assay type: functional; procedure, shortened: as §2
Mus musculus [21] = assay: Antagonism of apomorphine induced climbing was determined in female swiss -Webster mice after (ip) administration of 10 mg/kg; assay type: functional; procedure, shortened: as §2
Mus musculus [22] = assay: Antagonism of apomorphine induced climbing was determined in female swiss -Webster mice after (po) administration of 5 mg/kg; assay type: functional; procedure, shortened: as §2
Mus musculus [23] = assay: Antagonism of apomorphine induced climbing was determined in female swiss -Webster mice after (ip) administration of 40 mg/kg; assay type: functional; procedure, shortened: as §2
Mus musculus [24] = assay: Antagonism of apomorphine induced climbing was determined in female swiss -Webster mice after (p.o.) +SKF525A administration of 20 mg/kg; assay type: functional; conditions: route oral; procedure, shortened: as §2
Mus musculus [25] = assay: Antagonism of apomorphine induced climbing was determined in female swiss -Webster mice after (ip) administration of 20 mg/kg; assay type: functional; procedure, shortened: as §2
Mus musculus [26] = assay: Antagonism of apomorphine induced climbing was determined in female swiss -Webster mice after (po) administration of 20 mg/kg; assay type: functional; procedure, shortened: as §2
Mus musculus [27] = assay: Antagonism of apomorphine induced climbing was determined in female swiss -Webster mice after (p.o.) +SKF525A administration of 10 mg/kg; assay type: functional; conditions: route oral; procedure, shortened: as §2
Mus musculus [28] = assay: Antagonism of apomorphine induced climbing was determined in female swiss -Webster mice after (po) administration of 40 mg/kg; assay type: functional; procedure, shortened: as §2
Mus musculus [29] = assay: Antagonism of apomorphine induced climbing was determined in female swiss -Webster mice after (p.o.) +SKF525A administration of 2.5 mg/kg; assay type: functional; conditions: route oral; procedure, shortened: as §2
Mus musculus [30] = assay: Antagonism of apomorphine induced swimming was determined in female swiss -Wbster mice after (po) administration of 20 mg/kg; assay type: functional
Mus musculus [31] = assay: Antagonism of apomorphine induced swimming was determined in female swiss -Wbster mice after (po) administration of 40 mg/kg; assay type: functional
[32] = Number of animals showing dyskinesias was determined in haloperidol sensitized 3 cebus monkeys after (po) administration of 10 mg/kg; assay type: functional; procedure, shortened: as §1
[33] = Number of animals showing dyskinesias was determined in haloperidol sensitized 11 cebus monkeys after (po) administration of 40 mg/kg; assay type: functional
Procedure, shortened: (§3)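 Adult male and female Cebus monkeys sensitized with haloperidol 1 mg/kg po weekly until dyskinetic reactions appeared. Drug given orally (2 mL/kg) in 0.5% w/w hydroxypropylmethylcellulose with 0.1% w/w Tween 80, at least 2 weeks between treatments. Two observers watched continuously for 6–7 h, logging reaction type and severity every 30 min. Score is the number of monkeys with dyskinesias over the number tested.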

[34] = Number of animals showing dyskinesias was determined in haloperidol sensitized 13 cebus monkeys after (po) administration of 10 mg/kg; assay type: functional; procedure, shortened: as §3
Mus musculus [35] = assay: Antagonism of apomorphine induced swimming was determined in female swiss -Webster mice after (po) administration of 10 mg/kg; assay type: functional
Procedure, shortened: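 Female Swiss-Webster mice (~20 g), food-deprived ~24 h, N = 20 per group; oral dosing in 0.5% w/w hydroxypropylmethylcellulose with 0.1% w/w Tween 80 in water. Apomorphine given; mice placed in a circular tank (5.5 cm water, room temperature) with marks 180° apart. Each 180° swim counted, observed via overhead mirrors; group score derived from swim counts.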

[36] = Number of animals showing dyskinesias was determined in haloperidol sensitized 13 cebus monkeys after (po) administration of 20 mg/kg; assay type: functional; procedure, shortened: as §3
Mus musculus [37] = assay: Antagonism of apomorphine induced climbing was determined in female swiss -Webster mice after (ip) administration of 80 mg/kg; assay type: functional; procedure, shortened: as §2
[38] = Number of animals showing dyskinesias was determined in haloperidol sensitized 2cebus monkeys after (po) administration of 20 mg/kg; assay type: functional; procedure, shortened: as §1
[39] = Number of animals showing dyskinesias was determined in haloperidol sensitized 4 cebus monkeys after (po) administration of 40 mg/kg; assay type: functional; procedure, shortened: as §1
[40] = Number of animals showing dyskinesias was determined in haloperidol sensitized 2 cebus monkeys after (po) administration of 80 mg/kg; assay type: functional; procedure, shortened: as §1
[41] = Number of animals showing dyskinesias was determined in haloperidol sensitized 6 cebus monkeys after (po) administration of 10 mg/kg; assay type: functional; conditions: dose 20 mg/kg; in the assay text read “20 mg/kg” for “10 mg/kg”; procedure, shortened: as §1

SMILES	Activity (Mus musculus [2])	Activity (Mus musculus [3])	Activity (Mus musculus [4])	Activity (Mus musculus [5])	Activity (Mus musculus [8])	Activity (Mus musculus [11])	Activity (Mus musculus [12])	IC50 (D(2) dopamine receptor) [µM]	Activity (Mus musculus [13])	% displacement of spiropiperidone [17] [%]	Activity (Mus musculus [21])	Activity (Mus musculus [23])	Activity (Mus musculus [25])	Activity (Mus musculus [30])	Activity (Mus musculus [31])	also measured
OCCOCCN1CCN(C2=Nc3ccc(F)cc3Sc3ccccc32)CC1	1	8	8	14	2	1	2	0.56	9	–	–	–	–	–	–	No of monkeys [1]: 1; No of monkeys [6]: 3; No of monkeys [7]: 0; Activity (Mus musculus [9]): 23; Activity (Mus musculus [10]): 18
CN1CCN(C2=Nc3ccccc3Oc3ccccc32)CC1	–	–	–	–	–	–	–	–	–	27	2	3	0	–	–	Activity (Mus musculus [14]): 19; Activity (Mus musculus [15]): 19; Activity (Mus musculus [16]): 19; Activity (Mus musculus [18]): 19; Activity (Mus musculus [19]): 13; Activity (Mus musculus [20]): 10; Activity (Mus musculus [22]): 13; Activity (Mus musculus [24]): 18; Activity (Mus musculus [26]): 3; Activity (Mus musculus [27]): 24; Activity (Mus musculus [28]): 3; Activity (Mus musculus [29]): 25
OCCN1CCN(C2=Nc3ccccc3Sc3ccccc32)CC1	3	–	–	–	–	–	–	–	–	–	24	1	6	18	28	No of monkeys [32]: 2
CN1CCN(C2=Nc3cc(Cl)ccc3Nc3ccccc32)CC1 [CLOZAPINE]	–	–	–	–	>15	–	–	–	–	–	23	>5	19	3	>13	No of monkeys [33]: 0; No of monkeys [34]: 0; Activity (Mus musculus [35]): 4; No of monkeys [36]: 0; Activity (Mus musculus [37]): >0
OCCOCCN1CCN(C2=Nc3cc(F)ccc3Sc3ccccc32)CC1	–	–	14	–	–	–	6	–	16	34	–	–	–	–	–	No of monkeys [38]: 0; No of monkeys [39]: 0; No of monkeys [40]: 0
OCCOCCN1CCN(C2=Nc3ccc(O)cc3Sc3ccccc32)CC1	5	31	0	27	–	17	–	0.166	5	–	–	–	–	–	–	No of monkeys [41]: 5
